As usually defined, the pKi is −log10 of the Ki, conventionally taken in molar units.

Experimental findings from ChEMBL document CHEMBL1153953, “Synthesis and pharmacological evaluation of coumarin derivatives as cannabinoid receptor antagonists and inverse agonists” (Bioorg Med Chem, 2009) are described below.

Test [1] addresses T1, Cannabinoid receptor 2 (Homo sapiens, UniProt P34972). As to the kind of experiment: Displacement of [3H]CP-55940 from human recombinant cannabinoid CB2 receptor expressed in HEK293 cells at 10 uM. It counts as cell-based. The procedure, abridged: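 Competition vs 0.5 nM [3H]CP55,940 using commercial HEK293 EBNA membranes expressing human CB2, 50 µg protein/well, in 50 mM Tris-HCl pH 7.4, 3 mM MgCl2, 0.1% BSA; 2.5% DMSO final; rt, 2 h, started by protein; nonspecific with 10 µM unlabeled CP55,940; GF/C filtration, scintillation counting; ≥3 experiments in duplicate.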
In general terms: Displacement assays read how much labelled ligand stays bound in the presence of the test substance.

The target in test [2] is Cannabinoid receptor 1 (Rattus norvegicus, UniProt P20272). As to the kind of experiment: Displacement of [3H]CP-55940 from cannabinoid CB1 receptor in rat brain cortical membrane. It counts as cell membranes.
Chain of Cannabinoid receptor 1 (P20272 whole entry): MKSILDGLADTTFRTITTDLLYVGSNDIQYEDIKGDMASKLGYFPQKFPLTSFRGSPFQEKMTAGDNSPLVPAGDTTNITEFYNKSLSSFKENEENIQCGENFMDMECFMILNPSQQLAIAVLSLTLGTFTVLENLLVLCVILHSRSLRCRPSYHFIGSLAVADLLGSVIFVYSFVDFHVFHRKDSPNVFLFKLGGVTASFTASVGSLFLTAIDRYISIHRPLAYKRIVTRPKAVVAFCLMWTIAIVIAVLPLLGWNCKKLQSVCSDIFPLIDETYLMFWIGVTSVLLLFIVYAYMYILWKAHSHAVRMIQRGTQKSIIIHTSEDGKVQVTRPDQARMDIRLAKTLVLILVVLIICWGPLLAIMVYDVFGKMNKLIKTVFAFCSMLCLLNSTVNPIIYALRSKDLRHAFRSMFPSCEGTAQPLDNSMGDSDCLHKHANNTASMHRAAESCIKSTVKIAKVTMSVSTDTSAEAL
Test [3] deals with T1, Cannabinoid receptor 2. As to the kind of experiment: Displacement of [3H]CP-55940 from human recombinant cannabinoid CB2 receptor expressed in HEK293 cells. Type of test: cell-based.
For test [4], the target named is Cannabinoid receptor 1 (Rattus norvegicus) (UniProt P20272). As to the kind of experiment: Displacement of [3H]CP-55940 from cannabinoid CB1 receptor in rat brain cortical membrane at 10 uM. Type of test: cell membranes. A digest of the protocol: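 Competition vs 0.5 nM [3H]CP55,940 on rat brain cortical membranes (cortex homogenized in 0.32 M sucrose, differentially centrifuged), 50 µg protein/well, in 50 mM Tris-HCl pH 7.4, 3 mM MgCl2, 0.1% BSA; 2.5% DMSO final; rt, 2 h, started by protein; nonspecific with 10 µM unlabeled CP55,940; GF/C filtration, scintillation counting; ≥3 experiments in triplicate.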
Chain of Cannabinoid receptor 1 (Rattus norvegicus) (P20272 whole entry): as above

The target is the same in test [5]. As to the kind of experiment: Antagonist activity at cannabinoid CB1 receptor in rat brain cortical membrane assessed as effect on GTPgammaS binding at 30 uM by liquid scintillation counting relative to CP-55940. It counts as functional, cell membranes. Also noted: scale not given: the % may be the effect or the level left. (In general: Binding of GTPγS marks nucleotide exchange on a G protein.)

For test [6], the target named is Cannabinoid receptor 1 (Homo sapiens) (UniProt P21554). As to the kind of experiment: Inverse agonist activity at human recombinant cannabinoid CB1 receptor expressed in HEK293 cells assessed as decrease in GTPgammaS binding at 30 uM by liquid scintillation counting relative to CP-55940. It counts as functional, cell-based. Also noted: scale not given: the % may be the effect or the level left.
Chain of Cannabinoid receptor 1 (Homo sapiens) (P21554 whole entry): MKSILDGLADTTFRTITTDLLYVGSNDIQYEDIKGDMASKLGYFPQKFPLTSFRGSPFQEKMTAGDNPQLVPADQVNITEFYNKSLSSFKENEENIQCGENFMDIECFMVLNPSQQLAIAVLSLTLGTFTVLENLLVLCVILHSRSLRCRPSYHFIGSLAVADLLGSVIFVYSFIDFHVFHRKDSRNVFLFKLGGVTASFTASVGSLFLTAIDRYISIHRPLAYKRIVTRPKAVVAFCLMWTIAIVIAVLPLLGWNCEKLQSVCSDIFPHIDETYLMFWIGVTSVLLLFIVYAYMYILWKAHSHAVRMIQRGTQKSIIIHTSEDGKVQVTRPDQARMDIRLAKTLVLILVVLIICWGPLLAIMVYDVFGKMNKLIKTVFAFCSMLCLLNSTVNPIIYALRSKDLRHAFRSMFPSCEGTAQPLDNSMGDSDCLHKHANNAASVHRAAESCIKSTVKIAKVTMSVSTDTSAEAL

pKi: −log10 of the molar value.

T1 sequence (P34972 whole entry): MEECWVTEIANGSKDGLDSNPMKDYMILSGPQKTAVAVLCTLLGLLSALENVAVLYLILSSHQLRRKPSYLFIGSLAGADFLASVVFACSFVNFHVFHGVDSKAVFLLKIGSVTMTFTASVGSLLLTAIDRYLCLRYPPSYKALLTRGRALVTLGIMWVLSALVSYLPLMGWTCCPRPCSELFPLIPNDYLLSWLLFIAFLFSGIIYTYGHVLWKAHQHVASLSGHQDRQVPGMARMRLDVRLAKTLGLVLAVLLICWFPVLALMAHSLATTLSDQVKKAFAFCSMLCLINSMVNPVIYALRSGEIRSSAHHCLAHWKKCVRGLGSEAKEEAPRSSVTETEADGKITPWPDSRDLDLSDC

On to `COc1cccc2oc(=O)c(Cc3ccccc3)cc12`, for which the Activity in test [1] came to 28%. Also, the pKi in test [2] was 4.72; in test [3], less than 5.00.
As to `O=c1oc2ccc(I)cc2cc1Cc1ccccc1`, the Activity in test [1] turned out to be 44%; in test [4], 31%. Also, the pKi in test [2] was less than 5.00; in test [3] it was no more than 5.00.
On to `CCOC(=O)/C(=C/C=C/c1ccccc1)C(=O)Oc1c(C2SCCS2)ccc2c1C=CC(C)(C)O2`, for which the Activity in test [1] came to 22%. Moreover, the negative logarithm of the Ki (pKi) in test [2] was 5.86; in test [3], less than 5.00.
`COc1cc(C)cc2oc(=O)c(Cc3ccc(C)cc3)cc12`: the pKi in test [2] was 5.04; in test [3], 5.32.
For `COc1ccccc1Cc1cc2c(OC)ccc(C)c2oc1=O`, the pKi is 4.91 in test [2] and 5.44 in test [3].
The matching figures for `COc1cccc(Cc2cc3c(OC)cc(C)cc3oc2=O)c1`: 5.39 and 5.47.
With `COc1ccc(Cc2cc3c(OC)cc(C)cc3oc2=O)cc1`, the pKi is 5.21 in test [2] and 5.24 in test [3]. Besides, the Activity in test [5] is 13%; in test [6], -10%.
Take `COc1ccccc1Cc1cc2c(ccc3ccccc32)oc1=O`: the pKi in test [2] was less than 5.00; in test [3] it was 5.69. Further, in test [4], the Activity worked out at 41%.
As to `Cc1cc2c(ccc3ccccc32)oc1=O`, the Activity in test [1] was found to be 2%; in test [4] it was 10%. For the same molecule, the pKi in test [2] is less than 5.00; in test [3] it was no more than 5.00.
Turning to `COc1ccccc1Cc1cc2c(C(C)C)ccc(C)c2oc1=O`, the pKi in test [2] was 5.21; in test [3], 5.25.
`Cc1cc2cc(I)ccc2oc1=O`: the Activity in test [1] is 10%; in test [4] it was 12%. Moreover, the pKi in test [2] and in test [3] was less than 5.00 each time.
As to `COc1ccc2cc(C)c(=O)oc2c1`, the Activity is 2% in test [1] and 1% in test [4]. The pKi in test [2] and in test [3] was no more than 5.00 each time.
Turning to `Cc1c(C(=O)NN2CCOCC2)nn(-c2ccc(Cl)cc2Cl)c1-c1ccc(I)cc1`, the Activity is 2% in test [5] and -19% in test [6].
As for `COc1cc(C)cc2oc(=O)c(Cc3ccccc3)cc12`, the Activity in test [1] was 45%; in test [5], 3%; in test [6], -8%. In addition, the pKi in test [2] is 5.46; in test [3] it was no more than 5.00.
As to `Cc1cc2c(C(C)C)ccc(C)c2oc1=O`, the Activity is 0% in test [1] and 26% in test [4]. For the same molecule, the pKi in test [2] and in test [3] was less than 5.00 throughout.
With `COc1cc(C)cc2oc(=O)c(Cc3ccccc3Cl)cc12`, the pKi in test [2] was 6.01; in test [3], 5.81.
The matching figures for `COc1cc(C)cc2oc(=O)c(Cc3ccc(Cl)cc3)cc12`: 5.68 and 5.03.
Consider `CC1(C)Oc2c(cccc2-c2ccccc2)C=C1C=O`, for which the Activity in test [1] was 3%; in test [4], 46%. For the same molecule, the results for the pKi in test [2] and in test [3] were no more than 5.00 and less than 5.00, respectively.
Take `Cc1ccc(C(C)C)c2cc(Cc3ccccc3)c(=O)oc12`: the pKi in test [2] was 5.56; in test [3], 5.37. Further, the Activity was 19% in test [5] and -9% in test [6].
With `O=c1oc2ccc([N+](=O)[O-])cc2cc1Cc1ccccc1`, the Activity in test [1] is 15%; in test [4], 32%. The pKi in test [2] and in test [3] was less than 5.00 in each case.
Consider `COc1cc(Br)cc2cc(C)c(=O)oc12`, for which the Activity in test [1] came out at 9%; in test [4], 17%. In addition, the pKi in test [2] and in test [3] was less than 5.00 in each case.
Turning to `COc1ccc2cc(Cc3ccccc3)c(=O)oc2c1`, the Activity in test [1] was 33%; in test [4] it was 31%. Further, the pKi in test [2] and in test [3] was less than 5.00 throughout.
For the molecule `COc1ccc2oc(=O)c(Cc3ccccc3)cc2c1`, the Activity in test [1] amounted to 37%; in test [4], 8%. Moreover, the pKi in test [2] is no more than 5.00; in test [3], less than 5.00.
Turning to `COc1cc(C)cc2oc(=O)c(Cc3ccccc3O)cc12`, the pKi was 5.96 in test [2] and 5.28 in test [3].
As for `Cc1cc2cc(Cl)cc(Br)c2oc1=O`, the Activity was determined as 3% in test [1] and 8% in test [4]. Further, the pKi in test [2] and in test [3] was no more than 5.00 throughout.
For `COc1cccc2cc(C)c(=O)oc12`, the Activity in test [1] came out at 4%; in test [4], 6%. Also, the pKi was no more than 5.00 in test [2] and less than 5.00 in test [3].
With `COc1ccccc1Cc1cc2c(OC)cccc2oc1=O`, the pKi in test [2] was 5.02; in test [3], 5.46.
Regarding `O=c1oc2ccccc2cc1Cc1ccccc1`, the Activity was found to be 28% in test [1] and 18% in test [4]. In addition, the pKi in test [2] and in test [3] was less than 5.00 each time.
For `COc1ccc(Br)c2oc(=O)c(Cc3ccccc3)cc12`, the Activity in test [1] amounted to 29%; in test [4] it was 39%. Moreover, the pKi in test [2] and in test [3] was less than 5.00 throughout.
For `COc1ccc(Br)c2c1C=C(C(C)=O)C(C)O2` (centres undefined), the Activity in test [1] came out at 7%; in test [4], 34%. Moreover, the pKi in test [2] and in test [3] was less than 5.00 in each case.
Take `COc1ccc(Cc2cc3c(OC)cc(C)cc3oc2=O)c(OC)c1`: the pKi in test [2] was 5.21; in test [3], 5.56.
For `COc1ccc2oc(=O)c(C)cc2c1`, the results for the Activity in test [1] and in test [4] were 7% and 15%, respectively. Besides, the pKi is less than 5.00 in test [2] and no more than 5.00 in test [3].
As to `COc1ccccc1Cc1cc2c(OC)cc(C)cc2oc1=O`, the pKi in test [2] is 6.13; in test [3] it was 5.99. The Activity in test [5] is -2%; in test [6] it was -16%.
Regarding `O=c1oc2ccc3ccccc3c2cc1Cc1ccccc1`, the Activity is 59% in test [1], 15% in test [5] and -21% in test [6]. Besides, the pKi in test [2] was 5.38; in test [3], no more than 5.00.
With `COc1cccc2cc(Cc3ccccc3)c(=O)oc12`, the values for the Activity in test [1] and in test [4] were 25% and 6%, respectively. Also, the pKi in test [2] and in test [3] was no more than 5.00 each time.
As to `COc1cc(C)cc2oc(=O)c(Cc3ccccc3C)cc12`, the pKi is 5.93 in test [2] and 5.67 in test [3].
As to `O=C1C2=Cc3ccccc3OC2CC/C1=C\c1ccccc1O` (centres undefined), the Activity in test [1] was 37%. The negative logarithm of the Ki (pKi) in test [2] was 5.31; in test [3] it was less than 5.00.
